Key:
BM HSCs = assay: H2B-GFP label dilution assay; format: in vivo, mouse
Method in brief: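 Adult homozygous H2B-GFP;M2-rtTA mice got 2 mg/ml doxycycline in drinking water for 6 weeks. Two weeks after withdrawal, vehicle or 150 mg/kg test compound was gavaged 12 h before vehicle or 150 mg/kg 5FU. BM was harvested 4 weeks after 5FU, and Lin−c-Kit+Sca-1+CD150+CD48− HSC H2B-GFP dilution was curve-fitted. PI = daughter cells per labelled HSC; log2(PI) = divisions. Mean ± SD, 3–6 mice, 3 experiments.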

[1] = after intraperitoneal injection; cited from earlier work
murine HSPCs = assay: In vivo G1T28 dose response and pharmacodynamic assay; parameters: species or system mouse
Method in brief: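 Female C57BL/6 mice, 8–10 weeks old, got a single IP dose of 50 or 100 mg/kg test compound. EdU 10 mg/kg IP followed at 0.5 to 168 h, and BM and thymus were harvested 2 h later. Surface-stained cells were live/dead-labelled, fixed in 5% formalin, permeabilised with saponin and click-stained with Alexa Fluor 555 azide. DNA was stained with 2 μg/ml DAPI before flow cytometry. n = 3–6 mice/dose/time point.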

[2] = Human PK study, first-in-human Phase I, single IV infusion; format: in vivo
Method in brief: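 Healthy volunteers got a single IV infusion (6–192 mg/m2), with blood sampled predose and at multiple later times. Plasma was spiked with D3-labelled internal standard and protein-precipitated with acetonitrile, then quantified by validated LC-MS/MS. Calibration was 0.5 to 1,000 ng/mL, weighted (1/x2) linear, LLOQ 0.5 ng/mL. PK parameters were derived by noncompartmental and compartmental methods.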

[3] = Human safety and tolerability assessment, Phase I healthy volunteers; format: in vivo
Method in brief: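 Single-centre, double-blind, randomised, placebo-controlled (3:1) single-dose IV study in healthy adults aged 18–60, BMI 18–32 kg/m2, ≥50 kg. Doses were 6, 12, 24, 48, 96 or 192 mg/m2. Subjects stayed in clinic Day −1 to Day 5 and returned Days 7, 10 and 14. Monitoring covered AEs, clinical laboratory tests, vital signs, 12-lead ECG and physical examination. Toxicity was graded by CTCAE v4.0.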

human BM HSPCs = assay: Human BM proliferation assay; format: in vivo; settings: 192 mg/m^2, 24 hours after dose
Method in brief: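 Healthy volunteers in the 192 mg/m2 single-IV-dose cohort each gave one bone marrow aspirate: predose (n = 5), 24 h (n = 3) or 32 h (n = 4). Lineages were identified by flow cytometry with CD45, CD34, CD14, CD11b, CD71 and CD61. Cell cycle phase (G0/G1 vs S/G2/M) came from DRAQ5 DNA content.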

C57BL/6 mice = assay: 5FU survival assay; format: in vivo, mouse; settings: for increase in median survival over controls / median survival: 100 mg/kg IP 12 h before each 5FU; for survival in serial 5FU assay: 10-day intervals
Method in brief: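 Female C57BL/6 mice, 8–10 weeks old, got 150 mg/kg 5FU IP once every 7 or 10 days. Test compound was given IP at 50 or 100 mg/kg at 30 minutes, 12 hours and/or 24 hours before each 5FU dose. Mice were monitored daily.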

BM progenitors = assay: Single dose 5FU hematologic recovery and methylcellulose colony formation assay; format: in vivo, mouse
HSCs = assay: Serial 5FU treatment and competitive BM reconstitution assay; format: in vivo, mouse; settings: for long-term reconstitution of PB lineages by donor HSCs, primary transplantation: vs 5FU only
Method in brief: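 Donors were female CD45.1 mice given 4 rounds of PBS or 150 mg/kg 5FU at 3-week intervals; some got 150 mg/kg test compound by gavage (vehicle 50 mM citrate, pH 4.0) 30 min before each 5FU. Eight weeks after the last dose, 500,000 donor BM cells plus 500,000 CD45.2 competitor cells went into C57BL/6 recipients irradiated with 2 × 540 rads. Five donors per group, five recipients each. Lineage chimerism was tracked in PB every 4 weeks for ≥16 weeks.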

[4] = ref not given; cited from earlier work
[5] = Terminal half-lives of SCLC standard of care chemotherapy agents; format: in vivo; settings: 4 half-lives
[6] = system: RB-expressing human cell lines; settings: vast majority of RB-expressing human cell lines; cited from earlier work
[7] = single agent, 6 weeks after doxycycline removal
[8] = after G1T28 treatment, single IP 50 or 100 mg/kg
[9] = human, plasma, intravenous, 192 mg/m2
[10] = G1T28 12 hours before single 5FU, 4 weeks after 5FU
[11] = 4 rounds of 5FU at 3-week intervals

Molecule: O=c1[nH]cc(F)c(=O)[nH]1 [5FU, 5-fluorouracil, reference compound]
- average number of HSC divisions (BM HSCs; [7]): 5.3 ± 0.5 divisions
- proliferation index (PI) (BM HSCs; [7]): 41.3 ± 5.4
- plasma t1/2 [1]: 0.167 to 0.333 h

Molecule: CN1CCN(c2ccc(Nc3ncc4cc5n(c4n3)C3(CCCCC3)CNC5=O)nc2)CC1 [G1T28, trilaciclib]
- duration of reduction in EdU incorporation in HSCs before recovery (murine HSPCs; [8]): up to 36 hours
- time of minimum EdU incorporation and S/G2/M cell frequency in HSCs (murine HSPCs; [8]): 12 h
- EdU incorporation (S-phase cells) in all hematopoietic cell types (murine HSPCs; single IP dose, 12 hours after treatment): dose-dependent reduction in EdU incorporation
- end of fast α-phase of elimination ([2]; after end of infusion): approximately 4 h
- end of β-phase of elimination ([2]; after end of infusion): approximately 36 h
- half-life ([2]; human, plasma, intravenous): 5.32 to 9.28 h
- Cmax [2, 9]: 1700 ng/mL
- half-life [2, 9]: 12.9 to 14.7 h
- Tmax ([2]; human, plasma, iv): 0.25 to 0.47 h
- contribution of the terminal phase to the effective half-life ([2]; in vivo): 15-20%
- clinical laboratory testing, vital signs, ECG, physical examination, body weight ([3]; all treatment groups): no clinically relevant changes
- most frequently reported TEAEs ([3]; single IV infusion): headache and nausea
- severe or life-threatening TEAEs ([3]; single IV infusion): No TEAEs of severe or life-threatening intensity were reported
- tolerability ([3]; single IV infusion, all test doses): well tolerated
- peripheral blood cell counts ([3]; single dose, up to 14 days after infusion): did not significantly alter
- reduction in S/G2/M cell frequency of total BM cells (human BM HSPCs): 45%
- increase in median survival over controls (C57BL/6 mice; 5FU at 7-day intervals): 55%
- median survival (C57BL/6 mice; 5FU at 7-day intervals): 28 days
- increase in median survival over controls (C57BL/6 mice; 5FU at 10-day intervals): 125%
- median survival (C57BL/6 mice; 5FU at 10-day intervals): 63 days
- survival protection (C57BL/6 mice; 10-day assay, G1T28 30 minutes before each 5FU): Marked protection
- survival protection over treatment at −30 min alone (C57BL/6 mice; 10-day assay, G1T28 given twice, −24 h and −30 min): no additional protection
- average number of HSC divisions (BM HSCs; [10]): 4.6 ± 0.4 divisions
- proliferation index (PI) (BM HSCs; [10]): 25.2 ± 4.7
- average number of HSC divisions (BM HSCs; [7]): 2.4 ± 1.0 divisions
- proliferation index (PI) (BM HSCs; [7]): 6.2 ± 2.6
- colony-forming cells surviving (BM progenitors; 1 and 2 days after 5FU treatment): increased the number of colony-forming cells
- PB count recovery (BM progenitors; G1T28 30 minutes before single 5FU): significantly accelerated the PB count recovery
- long-term reconstitution of PB lineages by donor HSCs, primary transplantation (HSCs; [11]): enhanced reconstitution of all lineages
- reconstitution in secondary recipients (HSCs; secondary transplantation 32 weeks after initial transplantation): significantly greater overall reconstitution

Molecule: N.N.O=C([O-])C1(C(=O)[O-])CCC1.[Pt+2] [carboplatin]
- terminal half-life [4]: 6 h

Molecule: COc1cc([C@@H]2c3cc4c(cc3[C@@H](O[C@@H]3O[C@@H]5CO[C@@H](C)O[C@H]5[C@H](O)[C@H]3O)[C@H]3COC(=O)[C@H]23)OCO4)cc(OC)c1O [etoposide]
- fraction cleared during a 32-hour G1 arrest [5]: approximately 94%
- terminal half-life [4]: 7.5 h

Molecule: CC(=O)c1c(C)c2cnc(Nc3ccc(N4CCNCC4)cn3)nc2n(C2CCCC2)c1=O [palbociclib, reference compound]
- survival in serial 5FU assay (C57BL/6 mice): survival benefit
- EC50 [6]: > 2000 nM

Molecule: CN(C)C(=O)c1cc2cnc(Nc3ccc(N4CCNCC4)cn3)nc2n1C1CCCC1 [ribociclib, reference compound]
- survival in serial 5FU assay (C57BL/6 mice): survival benefit

B1: pegfilgrastim (protein, chains of the INN, looked up)
chain: TPLGPASSLPQSFLLKCLEQVRKIQGDGAALQEKLCATYKLCHPEELVLLGHSLGIPWAPLSSCPSQALQLAGCLSQLHSGLFLYQGLLQALEGISPELGPTLDTLQLDVADFATTIWQQMEELGMAPALQPTQGAMPAFASAFQRRAGGVLVASHLQSFLEVSYRVLRHLAQP
modifications: PEG
- survival in serial 5FU assay (C57BL/6 mice): survival benefit
- long-term HSC function, combined use of pegfilgrastim with G1T28 (HSCs; [11]): abolished the HSC protective effect of G1T28
- long-term reconstitution of PB lineages by donor HSCs, primary transplantation (HSCs; [11]): did not benefit long-term HSC function

— PMC5774632 (Science translational medicine, 2017)
